# ChEMBL document CHEMBL1671844, “Structure guided development of potent reversibly binding penicillin binding protein inhibitors” (ACS Med Chem Lett, 2011)
# Key:
# [1] = target: D-alanyl-D-alanine carboxypeptidase (Actinomadura sp. R39, UniProt P39045); experiment: Inhibition of Actinomadura R39 PBP after 60 mins
# [2] = target: D-alanyl-D-alanine carboxypeptidase (Actinomadura sp. R39) (UniProt P39045); experiment: Inhibition of Actinomadura R39 PBP assessed as residual activity at 100 uM after 60 mins
# D-alanyl-D-alanine carboxypeptidase (Actinomadura sp. R39), sequence (P39045 whole entry): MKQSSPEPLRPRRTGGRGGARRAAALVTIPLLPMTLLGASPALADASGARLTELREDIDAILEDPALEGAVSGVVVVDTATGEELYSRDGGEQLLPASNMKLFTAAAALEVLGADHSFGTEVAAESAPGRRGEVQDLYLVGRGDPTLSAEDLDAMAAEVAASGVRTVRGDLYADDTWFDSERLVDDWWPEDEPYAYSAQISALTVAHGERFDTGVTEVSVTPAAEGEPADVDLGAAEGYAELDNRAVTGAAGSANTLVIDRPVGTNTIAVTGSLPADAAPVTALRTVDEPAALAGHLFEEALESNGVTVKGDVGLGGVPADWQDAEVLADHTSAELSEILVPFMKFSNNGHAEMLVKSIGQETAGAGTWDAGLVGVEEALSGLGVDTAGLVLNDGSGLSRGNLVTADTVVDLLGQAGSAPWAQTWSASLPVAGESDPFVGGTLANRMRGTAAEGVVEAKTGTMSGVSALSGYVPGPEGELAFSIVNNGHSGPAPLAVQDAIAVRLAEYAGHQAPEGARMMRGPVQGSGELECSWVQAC
# Outline: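 Percentage residual activity of R39 measured with compound at 100 μM, in triplicate.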
# D-alanyl-D-alanine carboxypeptidase, sequence (P39045 whole entry): as above
Structure (SMILES),IC50 [1],Activity [2],Ki [1]
C[C@@H](NC(=O)c1c(F)cccc1-c1ccccc1)B(O)O,270 nM,0%,–
C[C@H](NC(=O)c1c(F)cccc1F)B(O)O,3300 nM,3%,–
C[C@@H](NC(=O)c1ccc2sccc2c1)B(O)O,2200 nM,8%,–
C[C@H](NC(=O)c1ccccc1Cc1ccccc1)B(O)O,7200 nM,16%,–
C[C@@H](NC(=O)c1ccccc1NS(=O)(=O)c1ccccc1)B(O)O,370 nM,3%,–
C[C@@H](NC(=O)c1ccccc1C(c1ccccc1)c1ccccc1)B(O)O,< 80 nM,1%,63 nM
CC(C)c1ccccc1C(=O)N[C@H](C)B(O)O,59000 nM,36%,–
C[C@@H](NC(=O)c1c(F)cccc1F)B(O)O,500 nM,0%,–
C[C@@H](NC(=O)c1ccccc1-c1ccccc1)B(O)O,1310 nM,5%,–
C[C@@H](NC(=O)c1ccccc1Cc1ccccc1)B(O)O,1800 nM,5%,–
C[C@@H](NC(=O)c1ccc2ccccc2c1)B(O)O,14000 nM,19%,–
C[C@@H](NC(=O)c1c(Cl)cccc1Cl)B(O)O,4200 nM,3%,–
C[C@@H](NC(=O)c1ccccc1C(=O)c1ccc2ccccc2c1)B(O)O,80 nM,0%,105 nM
